The term IC50 denotes the concentration needed to halve the response being measured. As usually defined, the EC50 is the concentration needed to bring the measured effect to its halfway point. Lower therefore signals a more potent agent.

The values that follow come from article PMC7059817 (Biomolecules & Therapeutics, 2019).

Assay [1] addresses Aβ1–42 fibrils (Homo sapiens, UniProt P05067). Put plainly: SDS-PAGE electrophoresis and immunoblotting with anti-Aβ antibody 6E10. To be noted: 25 μM fibrils with 25 μM amentoflavone, glutaraldehyde cross-linked. For orientation: Immunoblotting shows a protein as a band on a membrane.
The target in assay [2] is Recombinant human Aβ1–42 peptide (Homo sapiens, UniProt P05067). Put plainly: Aβ1–42 aggregation assay. It is filed as biochemical. In outline:
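Recombinant human Aβ1–42 (HFIP-treated) dissolved in DMSO, diluted into PBS (50 mM NaH2PO4, 100 mM NaCl, pH 7.40); final 20 μM Aβ1–42 with 5 μM ThT ± test compound at 10, 2, 0.4, 0.08 μM (from 10 mM DMSO stocks). Incubated 37°C for 24 h; ThT fluorescence read every 10 min, ex 460/em 508 nm. IC50 from concentration-response curves; mean ± SEM, 4 independent experiments.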

The target in assay [3] is T1, preformed Aβ1–42 fibrils (Homo sapiens, UniProt P05067). Nature of the assay: Aβ1–42 disaggregation assay. It is filed as biochemical. In outline:
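Fibrils preformed by incubating 20 μM recombinant human Aβ1–42 with 5 μM ThT in PBS buffer (pH 7.40), 37°C, 24 h. Test compound then added at final 10, 2, 0.4, 0.08 μM, or DMSO control, and incubated a further 7 h at 37°C. ThT fluorescence read every 2.5 min (ex 460/em 508 nm). EC50 from curves of percent change in ThT intensity versus concentration. Four independent experiments, duplicate samples; mean ± SEM.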

Assay [4] concerns the target T1, preformed Aβ1–42 fibrils. Nature of the assay: Atomic force microscopy imaging of preformed Aβ1–42 fibrils. To be noted: 25 μM fibrils with 25 μM amentoflavone, 1 h.

Where only a bound is given, the exact number is not on record here.

T1 sequence (P05067 672-713): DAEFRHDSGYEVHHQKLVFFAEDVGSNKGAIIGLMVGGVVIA
Sequence of Recombinant human Aβ1–42 peptide (P05067 672-713): as above
Sequence of Aβ1–42 fibrils (P05067 672-713): as above

Consider `O=c1cc(-c2ccc(O)c(-c3c(O)cc(O)c4c(=O)cc(-c5ccc(O)cc5)oc34)c2)oc2cc(O)cc(O)c12` [Amentoflavone, amentoflavone], for which the “Conversion of Aβ1–42 fibrils to oligomers and monomers (immunoblot)” value in assay [1] was “did not increase the conversion of Aβ1–42 fibrils to oligomers and monomers”. The IC50 in assay [2] was 0.26 ± 0.03 µM. The compound also registered an EC50 in assay [3] of 0.59 ± 0.19 µM. In assay [3] (concentration-dependent decline, preformed Aβ1–42 fibrils), the “Time to decline of ThT fluorescent intensity after addition” value is ≤ 30 min. The “Time to lowering of ThT fluorescent intensity after the treatment” value in assay [3] (concentration-dependent, preformed Aβ1–42 fibrils) is ≤ 1 h. Also, in assay [4], the “Structural change of preformed Aβ1–42 fibrils (AFM)” value was “conformational changes of the fibrils into amorphous Aβ1–42 aggregates”.

Consider `COc1ccc(-c2cc(=O)c3c(O)cc(O)c(-c4cc(-c5cc(=O)c6c(O)cc(O)cc6o5)ccc4OC)c3o2)cc1` [Isoginkgetin, isoginkgetin], for which, in assay [2], the concentration for half-maximal inhibition (IC50) turned out to be 1.8 ± 0.38 µM. For the same compound, in assay [3], the 50% effective concentration (EC50) was > 10 µM.

For the compound `COc1ccc(-c2cc(=O)c3c(O)cc(O)cc3o2)cc1-c1c(O)cc(O)c2c(=O)cc(-c3ccc(O)cc3)oc12` [Bilobetin, bilobetin], the IC50 in assay [2] was found to be 1.53 ± 0.2 µM. The compound further came in with a concentration giving a half-maximal response (EC50) in assay [3] of 2.45 ± 1.28 µM.

With `COc1cc(O)c2c(=O)cc(-c3ccc(O)cc3)oc2c1-c1cc(-c2cc(=O)c3c(O)cc(O)cc3o2)ccc1O` [Sotetsuflavone, sotetsuflavone], the IC50 in assay [2] was determined as 8.7 ± 1.21 µM. In addition, in assay [3], the EC50 was > 10 µM.

`COc1cc(O)c2c(=O)cc(-c3ccc(OC)c(-c4c(O)cc(O)c5c(=O)cc(-c6ccc(O)cc6)oc45)c3)oc2c1` [Ginkgetin, ginkgetin]: the IC50 in assay [2] worked out at 4.92 ± 1.31 µM. In assay [3], this compound showed an EC50 of 6.81 ± 4.08 µM.

For `COc1cc(O)c2c(=O)cc(-c3ccc(O)c(-c4c(O)cc(O)c5c(=O)cc(-c6ccc(O)cc6)oc45)c3)oc2c1` [Sequoiaflavone], in assay [2], the IC50 came to 0.29 ± 0.01 µM. It took 2.04 ± 0.79 µM to reach a half-maximal effect in assay [3] (EC50).
